Assay results from ChEMBL document CHEMBL1671728, “Short cationic antimicrobial peptides interact with ATP” (2010).
Converted amounts (≈) assume the structure as drawn. The source made the active and inactive calls. The rule behind the calls is not given here. Square brackets hold non-standard residues; d marks the D form. Peptide text beside a SMILES is read from it. Orn = NCCC[C@H](N)C(=O)O

Assays:
[1] = molecular target: Luciferin 4-monooxygenase (Photinus pyralis) (UniProt P08659); test: Inhibition of Photinus pyralis fire fly luciferase assessed as reduction in light production at 10 times MIC for Pseudomonas aeruginosa PAO1 H103 by ATP bioluminescence assay
Outline: (§1)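 Firefly luciferase kit mix (luciferin, MgSO4, DTT, EDTA, BSA, tricine) was combined with peptide at 1, 3 or 10× MIC against P. aeruginosa PAO1 H103. ATP (200 µM) was added to start the reaction and luminescence was read, with an ATP standard curve. Activity was scored by the lowest MIC multiple giving ≥75% loss of light.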

Pseudomonas aeruginosa = test: Antimicrobial activity against Pseudomonas aeruginosa PAO1 H103; format: functional
[2] = Inhibition of DnaK assessed as reduction in ATP turnover at MIC for Pseudomonas aeruginosa PAO1 H103 by ATPase assay
Outline: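 DnaK ATPase run in 20 mM HEPES pH 8, 10 mM Mg acetate, 100 mM NaCl with 200 µM [α-32P]ATP (~8 Ci/mmol) and peptide at 1× MIC (control without peptide), 37°C for 15 min. Stopped with EDTA/SDS and imaged by phosphorimager. Turnover was taken as the ADP fraction of total spots, corrected for no-protein background, mean of two independent assays.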

[3] = Inhibition of DNA polymerase assessed as reduction in PCR products at MIC for Pseudomonas aeruginosa PAO1 H103 by qPCR
[4] = molecular target: Luciferin 4-monooxygenase (Photinus pyralis) (UniProt P08659); test: Inhibition of Photinus pyralis fire fly luciferase assessed as reduction in light production at 3 times MIC for Pseudomonas aeruginosa PAO1 H103 by ATP bioluminescence assay
Outline: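 Commercial ATP bioluminescence kit with lyophilized firefly luciferase, luciferin, MgSO4, DTT, EDTA, BSA and tricine buffer. An ATP standard curve was run. Peptide was premixed with the kit solution, and ATP (200 µM) was added to start the reaction. Luminescence was read. Peptides were tested at 1×, 3× and 10× their MIC against P. aeruginosa PAO1 H103. Scoring was ≥75% loss of light at 3× MIC.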

[5] = Inhibition of DNA polymerase assessed as reduction in PCR products at 3 times MIC for Pseudomonas aeruginosa PAO1 H103 by qPCR
[6] = molecular target: Luciferin 4-monooxygenase (Photinus pyralis) (UniProt P08659); test: Inhibition of Photinus pyralis fire fly luciferase assessed as reduction in light production at 1 times MIC for Pseudomonas aeruginosa PAO1 H103 by ATP bioluminescence assay; outline: as §1

Chain of Luciferin 4-monooxygenase (Photinus pyralis) (P08659 whole entry): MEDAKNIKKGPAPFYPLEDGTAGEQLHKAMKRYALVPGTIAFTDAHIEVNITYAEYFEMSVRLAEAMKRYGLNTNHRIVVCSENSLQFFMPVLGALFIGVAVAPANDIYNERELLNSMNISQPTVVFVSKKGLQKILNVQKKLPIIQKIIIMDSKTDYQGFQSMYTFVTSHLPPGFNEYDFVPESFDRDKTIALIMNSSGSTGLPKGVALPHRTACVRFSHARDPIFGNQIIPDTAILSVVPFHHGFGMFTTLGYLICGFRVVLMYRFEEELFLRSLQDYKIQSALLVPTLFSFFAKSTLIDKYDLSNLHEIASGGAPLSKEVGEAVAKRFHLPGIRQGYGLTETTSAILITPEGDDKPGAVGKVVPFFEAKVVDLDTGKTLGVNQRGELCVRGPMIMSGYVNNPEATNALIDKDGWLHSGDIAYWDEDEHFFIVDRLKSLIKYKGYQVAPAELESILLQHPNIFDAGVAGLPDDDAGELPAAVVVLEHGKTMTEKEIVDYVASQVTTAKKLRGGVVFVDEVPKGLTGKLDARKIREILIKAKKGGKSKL

Compound	inhibition [1]	MIC (Pseudomonas aeruginosa) [µg/mL]	inhibition [2]	inhibition [3]	inhibition [4] [%]	inhibition [5]	inhibition [6] [%]
CC[C@H](C)[C@H](NC(=O)CNC(=O)[C@@H](NC(=O)[C@H](CCCCN)NC(=O)[C@H](CCCCN)NC(=O)[C@H](Cc1ccccc1)NC(=O)[C@H](CC(C)C)NC(=O)[C@H](CCCCN)NC(=O)[C@H](Cc1c[nH]c2ccccc12)NC(=O)[C@@H](N)CCCCN)[C@@H](C)CC)C(=O)NCC(=O)N[C@@H](C)C(=O)N[C@H](C(=O)N[C@@H](CC(C)C)C(=O)N[C@@H](CCCCN)C(=O)N[C@H](C(=O)N[C@@H](CC(C)C)C(=O)N[C@H](C(=O)N[C@H](C(=O)NCC(=O)N[C@@H](CC(C)C)C(=O)N1CCC[C@H]1C(=O)N[C@@H](C)C(=O)N[C@@H](CC(C)C)C(=O)N[C@H](C(=O)N[C@@H](CO)C(=O)O)[C@@H](C)CC)[C@@H](C)O)[C@@H](C)O)C(C)C)C(C)C	inactive	2 (≈ 0.715 µM)	–	–	–	–	–
CC[C@H](C)[C@H](NC(=O)[C@H](CC(C)C)NC(=O)[C@H](C)NC(=O)[C@@H]1CCCN1C(=O)[C@H](CC(C)C)NC(=O)CNC(=O)[C@@H](NC(=O)[C@@H](NC(=O)[C@H](CC(C)C)NC(=O)[C@@H](NC(=O)[C@H](CCCCN)NC(=O)[C@H](CCCCN)NC(=O)[C@@H](NC(=O)[C@H](C)NC(=O)[C@@H](NC(=O)[C@@H](NC(=O)[C@H](CC(C)C)NC(=O)[C@H](CCCCN)NC(=O)[C@H](CCCCN)NC(=O)[C@@H](NC(=O)[C@H](Cc1ccccc1)NC(=O)[C@H](CO)NC(=O)[C@H](CCCCN)NC(=O)[C@H](Cc1c[nH]c2ccccc12)NC(=O)[C@@H](N)CCCCN)[C@@H](C)CC)[C@@H](C)O)[C@@H](C)O)C(C)C)C(C)C)[C@@H](C)O)[C@@H](C)O)C(=O)N[C@@H](CO)C(=O)O	inactive	2 (≈ 0.696 µM)	inactive	inactive	–	–	–
CC(C)C[C@@H]1NC(=O)[C@H](CCCN)NC(=O)[C@H](C(C)C)NC(=O)[C@@H]2CCCN2C(=O)[C@@H](Cc2ccccc2)NC(=O)[C@H](CC(C)C)NC(=O)[C@H](CCCN)NC(=O)[C@H](C(C)C)NC(=O)[C@@H]2CCCN2C(=O)[C@@H](Cc2ccccc2)NC1=O [GRAMICIDIN S] (cyclo(L[dF]PV[Orn]L[dF]PV[Orn]))	inactive	0.2 (≈ 0.175 µM)	–	inactive	–	–	–
CC(C)[C@H](NC(=O)[C@H](CCCNC(=N)N)NC(=O)[C@H](Cc1ccccc1)NC(=O)[C@H](CS)NC(=O)[C@H](Cc1c[nH]c2ccccc12)NC(=O)[C@H](CCCNC(=N)N)NC(=O)[C@@H](N)CCCNC(=N)N)C(=O)N[C@@H](CS)C(=O)N[C@@H](Cc1ccc(O)cc1)C(=O)N[C@@H](CCCNC(=N)N)C(=O)NCC(=O)N[C@@H](Cc1ccccc1)C(=O)N[C@@H](CS)C(=O)N[C@@H](Cc1ccc(O)cc1)C(=O)N[C@@H](CCCNC(=N)N)C(=O)N[C@@H](CCCCN)C(=O)N[C@@H](CS)C(=O)N[C@@H](CCCNC(=N)N)C(N)=O [POLYPHEMUSIN I] (H-RRWCFRVCYRGFCYRKCR-NH2)	> 75%	2 (≈ 0.814 µM)	–	–	–	–	–
GENTAMICIN	inactive	25	–	–	–	–	–
H-KWKSFIKKLTSAAKKVVTTAKPLISS-OH	inactive	2	–	–	–	–	–
H-KWKSFLKTFKSAVKTVLHTALKAISS-OH	inactive	2	inactive	inactive	–	–	–
H-KWKSFLRTFKSPVRTVFHTALKPISS-OH	inactive	16	–	–	–	–	–
H-KWKSFLRTLKSPAKTVFHTALKAISS-OH	inactive	16	–	–	–	–	–
H-RAVAVIIRLRRV-NH2	–	33	–	–	> 75	–	–
H-RLARIVPIRVAR-NH2	inactive	> 250	–	–	–	–	–
H-RLARIVVIRVAR-NH2	–	50	Active	Active	> 75	–	–
H-RLWRIVVIRVAR-NH2	–	8	Active	–	–	Active	75
H-RRAAVVLIVIRR-NH2	–	7	–	–	> 75	–	–
H-RRWKIVVIRWRR-NH2	–	2	Active	Active	–	–	75
H-RRWRIVVIRVRR-NH2	–	2	–	–	–	–	75
H-VRLRIRVAVIRA-NH2	> 75%	10	–	–	–	–	–
POLYMYXIN B	–	0.5	inactive	inactive	–	–	–
